Assay results taken from ChEMBL document CHEMBL2311514, “Further exploration of M₁ allosteric agonists: subtle structural changes abolish M₁ allosteric agonism and result in pan-mAChR orthosteric antagonism” (Bioorg Med Chem Lett, 2013).
Changes are numbered by the printed parent chain. Values belong to the compound of their own block, whether it stands above or below them. Active and inactive are the calls of the source. The calls are words filed in the database; no cut-off is given here.

Columns and labels:
[1] = target: T1, Muscarinic acetylcholine receptor M5 (Rattus norvegicus, UniProt P08911); test: (§1) Antagonist activity at rat muscarinic M5 receptor expressed in CHO cells assessed as inhibition of Ach-induced calcium response; type: functional, cell-based
T1 sequence (P08911 whole entry): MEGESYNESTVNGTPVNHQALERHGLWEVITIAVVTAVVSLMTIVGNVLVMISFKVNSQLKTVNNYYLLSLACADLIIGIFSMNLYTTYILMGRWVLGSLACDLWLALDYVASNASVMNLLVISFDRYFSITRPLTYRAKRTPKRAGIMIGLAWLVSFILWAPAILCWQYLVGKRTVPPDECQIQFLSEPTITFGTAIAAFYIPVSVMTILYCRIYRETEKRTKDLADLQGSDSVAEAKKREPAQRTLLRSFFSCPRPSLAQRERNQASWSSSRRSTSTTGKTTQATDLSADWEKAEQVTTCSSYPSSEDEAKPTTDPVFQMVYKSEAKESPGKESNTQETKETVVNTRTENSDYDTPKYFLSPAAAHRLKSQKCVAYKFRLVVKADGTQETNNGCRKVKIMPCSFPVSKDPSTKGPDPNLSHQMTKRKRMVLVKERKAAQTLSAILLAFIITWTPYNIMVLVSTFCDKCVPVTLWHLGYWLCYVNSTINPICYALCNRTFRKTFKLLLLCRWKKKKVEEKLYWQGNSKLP

[2] = target: T2, Muscarinic acetylcholine receptor M2 (Homo sapiens, UniProt P08172); test: (§2) Antagonist activity at human muscarinic M2 receptor expressed in CHO cells assessed as inhibition of Ach-induced calcium response; type: functional, cell-based
T2 sequence (P08172 whole entry): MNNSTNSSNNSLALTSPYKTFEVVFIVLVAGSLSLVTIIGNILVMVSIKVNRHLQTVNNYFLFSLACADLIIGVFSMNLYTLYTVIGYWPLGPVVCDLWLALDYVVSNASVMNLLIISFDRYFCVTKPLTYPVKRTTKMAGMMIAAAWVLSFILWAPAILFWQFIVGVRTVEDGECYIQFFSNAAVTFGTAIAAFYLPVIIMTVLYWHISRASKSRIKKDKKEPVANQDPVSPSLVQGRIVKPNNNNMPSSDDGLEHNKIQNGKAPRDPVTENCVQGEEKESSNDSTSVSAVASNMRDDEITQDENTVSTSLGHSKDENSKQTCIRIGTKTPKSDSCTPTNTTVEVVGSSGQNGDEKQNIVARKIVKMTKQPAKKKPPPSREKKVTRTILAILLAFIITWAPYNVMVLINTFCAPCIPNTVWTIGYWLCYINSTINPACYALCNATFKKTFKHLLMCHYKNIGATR

[3] = target: T3, Muscarinic acetylcholine receptor M2 (Rattus norvegicus, UniProt P10980); test: Partial agonist activity at rat muscarinic M2 receptor expressed in CHO cells calcium response; type: functional, cell-based
T3 sequence (P10980 whole entry): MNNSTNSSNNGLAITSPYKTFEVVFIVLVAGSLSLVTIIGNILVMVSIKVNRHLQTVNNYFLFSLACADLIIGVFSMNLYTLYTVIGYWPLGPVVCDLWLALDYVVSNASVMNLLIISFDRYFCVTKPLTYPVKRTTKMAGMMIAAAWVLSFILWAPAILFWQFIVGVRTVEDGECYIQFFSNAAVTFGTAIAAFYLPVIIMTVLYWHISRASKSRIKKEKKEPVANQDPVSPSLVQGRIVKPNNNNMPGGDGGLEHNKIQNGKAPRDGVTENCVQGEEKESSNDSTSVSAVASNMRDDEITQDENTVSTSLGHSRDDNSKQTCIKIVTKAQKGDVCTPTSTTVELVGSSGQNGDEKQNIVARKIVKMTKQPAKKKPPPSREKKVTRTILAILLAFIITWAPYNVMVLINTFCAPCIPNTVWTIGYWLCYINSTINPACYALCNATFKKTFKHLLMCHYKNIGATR
Method in brief: (§3)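 Run in agonist mode as concentration-response curves on rat M1–M5 receptors. EC50 and pEC50 were taken from the curves. Efficacy was expressed as a percentage of the maximal acetylcholine response.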

[4] = target: T4, Muscarinic acetylcholine receptor M1 (Rattus norvegicus) (UniProt P08482); test: Partial agonist activity at rat muscarinic M1 receptor expressed in CHO cells calcium response relative to acetylcholine; type: functional, cell-based; method in brief: as §3
T4 sequence (whole entry): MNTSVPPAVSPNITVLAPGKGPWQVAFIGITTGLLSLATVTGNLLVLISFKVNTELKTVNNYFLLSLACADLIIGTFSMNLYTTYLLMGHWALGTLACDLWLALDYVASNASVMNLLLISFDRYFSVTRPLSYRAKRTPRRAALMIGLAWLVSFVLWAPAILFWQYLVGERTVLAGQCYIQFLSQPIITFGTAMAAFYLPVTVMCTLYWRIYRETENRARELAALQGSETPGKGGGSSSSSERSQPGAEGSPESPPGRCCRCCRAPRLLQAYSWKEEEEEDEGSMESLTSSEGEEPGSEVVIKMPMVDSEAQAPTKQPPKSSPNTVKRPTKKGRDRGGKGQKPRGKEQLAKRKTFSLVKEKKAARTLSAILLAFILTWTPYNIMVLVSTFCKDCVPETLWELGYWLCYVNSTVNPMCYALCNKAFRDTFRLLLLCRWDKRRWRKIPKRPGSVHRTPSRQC

[5] = target: T5, Muscarinic acetylcholine receptor M5 (Homo sapiens, UniProt P08912); test: (§4) Antagonist activity at human muscarinic M5 receptor expressed in CHO cells assessed as inhibition of Ach-induced calcium response; type: functional, cell-based
T5 sequence (P08912 whole entry): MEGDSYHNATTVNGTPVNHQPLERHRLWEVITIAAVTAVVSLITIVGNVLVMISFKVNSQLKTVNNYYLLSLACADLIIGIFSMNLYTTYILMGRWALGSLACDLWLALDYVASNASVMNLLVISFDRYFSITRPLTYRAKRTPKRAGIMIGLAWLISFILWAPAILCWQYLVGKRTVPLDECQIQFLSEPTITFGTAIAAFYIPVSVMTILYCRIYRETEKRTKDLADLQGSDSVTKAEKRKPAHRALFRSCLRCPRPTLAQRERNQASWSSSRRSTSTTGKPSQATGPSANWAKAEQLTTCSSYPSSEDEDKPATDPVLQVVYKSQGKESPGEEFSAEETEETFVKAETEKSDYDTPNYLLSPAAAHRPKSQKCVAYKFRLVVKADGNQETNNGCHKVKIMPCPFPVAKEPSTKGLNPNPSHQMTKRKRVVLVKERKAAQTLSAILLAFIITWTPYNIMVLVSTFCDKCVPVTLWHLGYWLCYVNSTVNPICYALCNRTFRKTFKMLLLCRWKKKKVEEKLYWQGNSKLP

[6] = target: T5, Muscarinic acetylcholine receptor M5; test: Partial agonist activity at human muscarinic M5 receptor expressed in CHO cells calcium response; type: functional, cell-based
[7] = target: T2, Muscarinic acetylcholine receptor M2; test: Partial agonist activity at human muscarinic M2 receptor expressed in CHO cells calcium response; type: functional, cell-based
[8] = target: T3, Muscarinic acetylcholine receptor M2; test: (§5) Antagonist activity at rat muscarinic M2 receptor expressed in CHO cells assessed as inhibition of Ach-induced calcium response; type: functional, cell-based
[9] = target: T6, Muscarinic acetylcholine receptor M3 (Rattus norvegicus, UniProt P08483); test: Partial agonist activity at rat muscarinic M3 receptor expressed in CHO cells calcium response; type: functional, cell-based; method in brief: as §3
[10] = target: T6, Muscarinic acetylcholine receptor M3; test: (§6) Antagonist activity at rat muscarinic M3 receptor expressed in CHO cells assessed as inhibition of Ach-induced calcium response; type: functional, cell-based
[11] = target: T4, Muscarinic acetylcholine receptor M1 (Rattus norvegicus); test: (§7) Partial agonist activity at rat muscarinic M1 receptor expressed in CHO cells calcium response; type: functional, cell-based; method in brief: as §3
[12] = target: T7, Muscarinic acetylcholine receptor M1 (Rattus norvegicus, UniProt P08482); test: (§8) Antagonist activity at rat muscarinic M1 receptor expressed in CHO cells assessed as inhibition of Ach-induced calcium response; type: functional, cell-based
T7 sequence (P08482 whole entry): T4 sequence (whole entry)

[13] = target: T4, Muscarinic acetylcholine receptor M1 (Rattus norvegicus); test: as §8; type: functional, cell-based
[14] = target: T8, Muscarinic acetylcholine receptor M4 (Rattus norvegicus, UniProt P08485); test: (§9) Antagonist activity at rat muscarinic M4 receptor expressed in CHO cells assessed as inhibition of Ach-induced calcium response; type: functional, cell-based
T8 sequence (P08485 whole entry): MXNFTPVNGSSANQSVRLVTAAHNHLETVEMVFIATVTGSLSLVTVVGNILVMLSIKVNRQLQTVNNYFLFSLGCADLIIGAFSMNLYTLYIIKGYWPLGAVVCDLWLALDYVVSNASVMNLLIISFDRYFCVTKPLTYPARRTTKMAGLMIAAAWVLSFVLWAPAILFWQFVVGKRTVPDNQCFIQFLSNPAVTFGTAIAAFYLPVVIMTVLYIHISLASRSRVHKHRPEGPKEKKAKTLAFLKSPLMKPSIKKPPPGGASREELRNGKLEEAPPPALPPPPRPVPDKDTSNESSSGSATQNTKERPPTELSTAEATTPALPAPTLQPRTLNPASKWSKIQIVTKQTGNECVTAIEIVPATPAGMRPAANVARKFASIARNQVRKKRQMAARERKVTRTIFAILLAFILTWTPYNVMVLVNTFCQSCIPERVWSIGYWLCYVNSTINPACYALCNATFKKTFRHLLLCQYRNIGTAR

[15] = target: T7, Muscarinic acetylcholine receptor M1; test: as §7; type: functional, cell-based; method in brief: as §3
[16] = target: T9, Muscarinic acetylcholine receptor M1 (Homo sapiens) (UniProt P11229); test: Antagonist activity at human muscarinic M1 receptor expressed in CHO cells assessed as inhibition of acetylcholine-induced calcium response; type: functional, cell-based
T9 sequence (whole entry): T4 sequence (whole entry) with V5A, S254T, S309P, K320R, G337A, V413I

[17] = target: T4, Muscarinic acetylcholine receptor M1 (Rattus norvegicus); test: Orthosteric antagonist activity at rat muscarinic M1 receptor expressed in CHO cells using [3HNMS] at 50 uM by dissociation kinetic studies; type: cell-based
[18] = target: T7, Muscarinic acetylcholine receptor M1; test: Displacement of [3H]NMS from rat muscarinic M1 receptor expressed in CHO cells after 3 hrs; type: cell-based
[19] = target: T10, Muscarinic acetylcholine receptor M2 (Homo sapiens) (UniProt P08172); test: as §2; type: functional, cell-based
T10 sequence (whole entry): T2 sequence (P08172 whole entry)

[20] = target: T11, Muscarinic acetylcholine receptor M5 (Homo sapiens) (UniProt P08912); test: as §4; type: functional, cell-based
T11 sequence (whole entry): T5 sequence (P08912 whole entry)

[21] = target: T12, Muscarinic acetylcholine receptor M5 (Rattus norvegicus) (UniProt P08911); test: as §1; type: functional, cell-based
T12 sequence (whole entry): T1 sequence (P08911 whole entry)

[22] = target: T13, Muscarinic acetylcholine receptor M2 (Rattus norvegicus) (UniProt P10980); test: as §5; type: functional, cell-based
T13 sequence (whole entry): T3 sequence (P10980 whole entry)

[23] = target: T14, Muscarinic acetylcholine receptor M4 (Rattus norvegicus) (UniProt P08485); test: as §9; type: functional, cell-based
T14 sequence (whole entry): T8 sequence (P08485 whole entry)

[24] = target: Muscarinic acetylcholine receptor M3 (Rattus norvegicus) (UniProt P08483); test: as §6; type: functional, cell-based
Chain of Muscarinic acetylcholine receptor M3 (Rattus norvegicus) (P08483 whole entry, looked up): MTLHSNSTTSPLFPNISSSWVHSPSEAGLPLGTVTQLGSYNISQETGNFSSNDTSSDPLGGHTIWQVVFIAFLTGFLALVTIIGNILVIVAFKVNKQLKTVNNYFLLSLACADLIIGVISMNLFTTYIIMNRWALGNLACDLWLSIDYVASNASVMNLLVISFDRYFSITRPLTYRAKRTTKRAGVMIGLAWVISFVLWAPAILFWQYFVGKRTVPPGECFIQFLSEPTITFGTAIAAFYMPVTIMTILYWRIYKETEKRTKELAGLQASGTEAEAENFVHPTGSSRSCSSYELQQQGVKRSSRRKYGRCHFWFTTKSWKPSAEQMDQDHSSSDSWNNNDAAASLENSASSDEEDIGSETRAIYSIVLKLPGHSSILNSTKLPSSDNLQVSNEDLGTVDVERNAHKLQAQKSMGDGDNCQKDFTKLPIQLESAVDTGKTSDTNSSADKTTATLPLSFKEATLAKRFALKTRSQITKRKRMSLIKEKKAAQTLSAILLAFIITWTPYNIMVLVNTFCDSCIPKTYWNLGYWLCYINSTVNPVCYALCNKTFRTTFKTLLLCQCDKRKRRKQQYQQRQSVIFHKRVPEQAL

T6 sequence (P08483 whole entry): as the sequence (P08483 whole entry, looked up) above

Compound: Cc1ccccc1CN1CCC(N2CCC(n3c(=O)[nH]c4ccccc43)CC2)CC1
- IC50 ([1]; read-out: IC50): 3.97 µM
- IC50 [2]: 3.5 µM
- EC50 [3]: > 30 µM
- Imax [4]: 69.3%
- IC50 [5]: 4.9 µM
- EC50 [6]: > 30 µM
- EC50 [7]: > 30 µM
- IC50 ([8]; read-out: IC50): 1.29 µM
- EC50 [9]: > 30 µM
- IC50 ([10]; read-out: IC50): 5.48 µM

Compound: Cc1ccccc1CN1CCC(N2CC3CC(n4c(=O)[nH]c5ccccc54)CC3C2)CC1 (centres undefined)
- Activity [11]: inactive
- IC50 ([1]; read-out: IC50): > 10 µM
- IC50 ([12]; read-out: IC50): 6.4 µM
- Imax [13]: -1.07%
- IC50 ([8]; read-out: IC50): > 10 µM
- IC50 [14]: > 10 µM
- IC50 ([10]; read-out: IC50): > 10 µM

- EC50 [15]: 2 µM
- Imax [4]: 37.4%
Compound: CCOC(=O)N1CCC(N2CCC[C@@H](NC(=O)c3cccc(Br)c3)C2)CC1

Compound: Cc1ccccc1CN1CCC(N2CCC(n3c(=O)[nH]c4ccccc43)C(F)C2)CC1 (centres undefined)
- inhibition [16]: Active
- Activity [11]: inactive
- Activity [17]: Active
- Ki [18]: 1.35 µM
- IC50 ([1]; cho, read-out: IC50): > 10 µM
- IC50 ([1]; read-out: pIC50 (converted)): > 10 µM
- inhibition [19]: Active
- IC50 ([12]; read-out: IC50): 4.9 µM
- Imax [13]: 13.6%
- inhibition [20]: Active
- IC50 ([8]; cho, read-out: IC50): > 10 µM
- IC50 ([8]; read-out: pIC50 (converted)): > 10 µM
- IC50 [14]: 5.2 µM
- IC50 ([10]; cho, read-out: IC50): > 10 µM
- IC50 ([10]; read-out: pIC50 (converted)): > 10 µM

Compound: CCOC(=O)N1CCC(N[C@H]2CCCN(C(=O)c3ccccc3)C2)CC1
- inhibition [21]: Active
- IC50 ([12]; read-out: IC50): 0.273 µM
- IC50 ([12]; read-out: pIC50 (converted)): 0.479 µM
- Imax [13]: 3%
- inhibition [22]: Active
- inhibition [23]: Active
- inhibition [24]: Active

Compound: CCOC(=O)N1CCC(N2CCC[C@@H](NC(=O)c3cc(Br)cc(Br)c3)C2)CC1
- IC50 ([12]; read-out: pIC50 (converted)): 3.39 µM
- Imax [13]: 0.4%

Compound: CCOC(=O)N1CCC(N2CCC[C@@H](NC(=O)c3ccc(C(F)(F)F)nc3)C2)CC1
- IC50 ([1]; read-out: IC50): > 10 µM
- IC50 ([12]; read-out: pIC50 (converted)): 3.16 µM
- Imax [13]: 2.7%
- IC50 ([8]; read-out: pIC50 (converted)): 1.07 µM
- IC50 [14]: > 10 µM
- IC50 ([10]; read-out: IC50): > 10 µM
